# Experimental data reported in ChEMBL document CHEMBL1641444, “Synthesis and evaluation of 6-[1-(2-[(18)F]fluoro-3-pyridyl)-5-methyl-1H-1,2,3-triazol-4-yl]quinoline for positron emission tomography imaging of the metabotropic glutamate receptor type 1 in brain” (Bioorg Med Chem, 2011).
# Legend:
# [1] = test system: Hippocampus; assay: Biodistribution in hippocampus of Sprague-Dawley rat at 17 MBq, iv after 30 mins by dissection method; type: ADME, organism-based; settings: in vivo, 0.5 h
# Outline: (§1)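 The [18F]ligand was given to rats as a saline solution (average 17 MBq, about 0.11 nmol) via the tail vein. Three rats per time point were killed by cervical dislocation at 5, 15 and 30 min. Dissected tissues were gamma-counted with decay correction, and results are expressed as % injected dose per gram of wet tissue.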
# [2] = test system: Pancreas; assay: Biodistribution in pancreas of Sprague-Dawley rat at 17 MBq, iv after 30 mins by dissection method; type: ADME, organism-based; settings: in vivo, 0.5 h
# Outline: (§2)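 [¹⁸F]7a in saline (average 17 MBq/200 µL, 0.11 nmol) was given by tail vein. Rats were killed by cervical dislocation at 5, 15 or 30 min, with three rats per time point. Tissue radioactivity was measured by gamma counting, decay-corrected and expressed as %ID per gram of wet tissue.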
# [3] = test system: Cerebral cortex; assay: Biodistribution in cerebral cortex of Sprague-Dawley rat at 17 MBq, iv after 15 mins by dissection method; type: ADME, organism-based; settings: in vivo, 0.25 h; outline: as §1
# [4] = Biodistribution in olfactory bulb of Sprague-Dawley rat at 17 MBq, iv after 30 mins by dissection method; type: ADME, organism-based; settings: in vivo, 0.5 h; outline: as §2
# [5] = Biodistribution in pons-medulla of Sprague-Dawley rat at 17 MBq, iv after 15 mins by dissection method; type: ADME, organism-based; settings: in vivo, 0.25 h; outline: as §2
# [6] = test system: Pancreas; assay: Biodistribution in pancreas of Sprague-Dawley rat at 17 MBq, iv after 15 mins by dissection method; type: ADME, organism-based; settings: in vivo, 0.25 h; outline: as §2
# [7] = Biodistribution in pons-medulla of Sprague-Dawley rat at 17 MBq, iv after 5 mins by dissection method; type: ADME, organism-based; settings: in vivo; outline: as §2
# [8] = test system: Striatum; assay: Biodistribution in striatum of Sprague-Dawley rat at 17 MBq, iv after 15 mins by dissection method; type: ADME, organism-based; settings: in vivo, 0.25 h; outline: as §2
# [9] = test system: Blood; assay: Biodistribution in blood of Sprague-Dawley rat at 17 MBq, iv after 30 mins by dissection method; type: ADME, organism-based; settings: in vivo, 0.5 h; outline: as §1
# [10] = test system: Liver; assay: Biodistribution in liver of Sprague-Dawley rat at 17 MBq, iv after 15 mins by dissection method; type: ADME, organism-based; settings: in vivo, 0.25 h; outline: as §1
# [11] = Ratio of drug uptake in Sprague-Dawley rat thalamus to medulla at 17 MBq, iv after 10 to 15 mins by small-animal PET; settings: in vivo
# [12] = Biodistribution in small intestine of Sprague-Dawley rat at 17 MBq, iv after 15 mins by dissection method; type: ADME, organism-based; settings: in vivo, 0.25 h; outline: as §2
# [13] = test system: Blood; assay: Biodistribution in blood of Sprague-Dawley rat at 17 MBq, iv after 15 mins by dissection method; type: ADME, organism-based; settings: in vivo, 0.25 h; outline: as §1
# [14] = test system: Thalamus; assay: Biodistribution in thalamus of Sprague-Dawley rat at 17 MBq, iv after 30 mins by dissection method; type: ADME, organism-based; settings: in vivo, 0.5 h; outline: as §2
# [15] = test system: Bone; assay: Biodistribution in bone of Sprague-Dawley rat at 17 MBq, iv after 30 mins by dissection method; type: ADME, organism-based, Bone element; settings: in vivo, 0.5 h; outline: as §1
# [16] = Fraction unbound in Sprague-Dawley rat plasma after 15 mins by ultra-filtration method; type: ADME; settings: 0.25 h
# Outline: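 Plasma protein binding was measured by ultrafiltration. Blood was spun at 3900 rpm for 5 min at 4 °C to obtain plasma. 40 µL of plasma was centrifuged in a filter unit at 2000 rpm for 15 min at 25 °C, and a saline control was run the same way. Free fraction was taken as ultrafiltrate/plasma radioactivity, corrected for a stick factor.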
# [17] = test system: Striatum; assay: Biodistribution in striatum of Sprague-Dawley rat at 17 MBq, iv after 5 mins by dissection method; type: ADME, organism-based; settings: in vivo; outline: as §2
# [18] = test system: Bone; assay: Biodistribution in bone of Sprague-Dawley rat at 17 MBq, iv after 15 mins by dissection method; type: ADME, organism-based, Bone element; settings: in vivo, 0.25 h; outline: as §1
# [19] = test system: Spleen; assay: Biodistribution in spleen of Sprague-Dawley rat at 17 MBq, iv after 5 mins by dissection method; type: ADME, organism-based; settings: in vivo; outline: as §2
# [20] = test system: Cerebellum; assay: Biodistribution in cerebellum of Sprague-Dawley rat at 17 MBq, iv after 5 mins by dissection method; type: ADME, organism-based; settings: in vivo; outline: as §1
# [21] = test system: Cerebellum (Mus musculus); assay: Metabolic stability in cerebellum of mouse assessed as reduction of parent compound level at 3.7 MBq, iv after 15 mins by HPLC analysis; set-up: scale not given: the % may be the effect or the level left; settings: in vivo, 0.25 h
# [22] = Ratio of drug uptake in Sprague-Dawley rat striatum to medulla at 17 MBq, iv after 10 to 15 mins by small-animal PET; settings: in vivo
# [23] = Ratio of drug uptake in Sprague-Dawley rat hippocampus to medulla at 17 MBq, iv after 10 to 15 mins by small-animal PET; settings: in vivo
# [24] = test system: Bone; assay: Biodistribution in bone of Sprague-Dawley rat at 17 MBq, iv after 5 mins by dissection method; type: ADME, organism-based, Bone element; settings: in vivo; outline: as §1
# [25] = test system: Heart; assay: Biodistribution in heart of Sprague-Dawley rat at 17 MBq, iv after 30 mins by dissection method; type: ADME, organism-based; settings: in vivo, 0.5 h; outline: as §1
# [26] = test system: Spleen; assay: Biodistribution in spleen of Sprague-Dawley rat at 17 MBq, iv after 30 mins by dissection method; type: ADME, organism-based; settings: in vivo, 0.5 h; outline: as §2
# [27] = Biodistribution in small intestine of Sprague-Dawley rat at 17 MBq, iv after 5 mins by dissection method; type: ADME, organism-based; settings: in vivo; outline: as §2
# [28] = test system: Muscle tissue; assay: Biodistribution in muscle of Sprague-Dawley rat at 17 MBq, iv after 30 mins by dissection method; type: ADME, organism-based; settings: in vivo, 0.5 h; outline: as §2
# [29] = test system: Kidney; assay: Biodistribution in kidney of Sprague-Dawley rat at 17 MBq, iv after 5 mins by dissection method; type: ADME, organism-based; settings: in vivo; outline: as §1
# [30] = Biodistribution in whole brain of Sprague-Dawley rat at 17 MBq, iv after 30 mins by dissection method; type: ADME, organism-based; settings: in vivo, 0.5 h; outline: as §2
# [31] = test system: Lung; assay: Biodistribution in lung of Sprague-Dawley rat at 17 MBq, iv after 30 mins by dissection method; type: ADME, organism-based; settings: in vivo, 0.5 h; outline: as §2
# [32] = test system: Cerebral cortex; assay: Biodistribution in cerebral cortex of Sprague-Dawley rat at 17 MBq, iv after 30 mins by dissection method; type: ADME, organism-based; settings: in vivo, 0.5 h; outline: as §1
# [33] = test system: Muscle tissue; assay: Biodistribution in muscle of Sprague-Dawley rat at 17 MBq, iv after 15 mins by dissection method; type: ADME, organism-based; settings: in vivo, 0.25 h; outline: as §2
# [34] = test system: Lung; assay: Biodistribution in lung of Sprague-Dawley rat at 17 MBq, iv after 5 mins by dissection method; type: ADME, organism-based; settings: in vivo; outline: as §2
# [35] = test system: Muscle tissue; assay: Biodistribution in muscle of Sprague-Dawley rat at 17 MBq, iv after 5 mins by dissection method; type: ADME, organism-based; settings: in vivo; outline: as §2
# [36] = test system: Kidney; assay: Biodistribution in kidney of Sprague-Dawley rat at 17 MBq, iv after 15 mins by dissection method; type: ADME, organism-based; settings: in vivo, 0.25 h; outline: as §1
# [37] = test system: Liver; assay: Biodistribution in liver of Sprague-Dawley rat at 17 MBq, iv after 5 mins by dissection method; type: ADME, organism-based; settings: in vivo; outline: as §2
# [38] = Metabolic stability in plasma of ddy mouse assessed as reduction of parent compound level at 3.7 MBq, iv after 15 mins by HPLC analysis; set-up: scale not given: the % may be the effect or the level left; settings: 0.25 h
# [39] = Biodistribution in olfactory bulb of Sprague-Dawley rat at 17 MBq, iv after 5 mins by dissection method; type: ADME, organism-based; settings: in vivo; outline: as §2
# [40] = test system: Liver; assay: Biodistribution in liver of Sprague-Dawley rat at 17 MBq, iv after 30 mins by dissection method; type: ADME, organism-based; settings: in vivo, 0.5 h; outline: as §2
# [41] = Biodistribution in olfactory bulb of Sprague-Dawley rat at 17 MBq, iv after 15 mins by dissection method; type: ADME, organism-based; settings: in vivo, 0.25 h; outline: as §2
# [42] = test system: Blood; assay: Biodistribution in blood of Sprague-Dawley rat at 17 MBq, iv after 5 mins by dissection method; type: ADME, organism-based; settings: in vivo; outline: as §1
structure (smiles),measurement,setting,value
Cc1c(-c2ccc3ncccc3c2)nnn1-c1cccnc1[18F],Drug uptake,[1],0.09 % ID/g
same,Drug uptake,[2],0.21 % ID/g
same,Drug uptake,[3],0.2 % ID/g
same,Drug uptake,[4],0.1 % ID/g
same,Drug uptake,[5],0.21 % ID/g
same,Drug uptake,[6],0.34 % ID/g
same,Drug uptake,[7],0.47 % ID/g
same,Drug uptake,[8],0.23 % ID/g
same,Drug uptake,[9],0.15 % ID/g
same,Drug uptake,[10],2.04 % ID/g
same,Ratio,[11],1.91
same,Drug uptake,[12],4.64 % ID/g
same,Drug uptake,[13],0.26 % ID/g
same,Drug uptake,[14],0.1 % ID/g
same,Drug uptake,[15],0.22 % ID/g
same,Activity,[16],8.5%
same,Drug uptake,[17],0.54 % ID/g
same,Drug uptake,[18],0.15 % ID/g
same,Drug uptake,[19],0.43 % ID/g
same,Drug uptake,[20],1.21 % ID/g
same,Stability,[21],91%
same,Ratio,[22],1.55
same,Ratio,[23],1.42
same,Drug uptake,[24],0.22 % ID/g
same,Drug uptake,[25],0.16 % ID/g
same,Drug uptake,[26],0.16 % ID/g
same,Drug uptake,[27],3.06 % ID/g
same,Drug uptake,[28],0.1 % ID/g
same,Drug uptake,[29],0.76 % ID/g
same,Drug uptake,[30],0.11 % ID/g
same,Drug uptake,[31],0.17 % ID/g
same,Drug uptake,[32],0.09 % ID/g
same,Drug uptake,[33],0.14 % ID/g
same,Drug uptake,[34],0.5 % ID/g
same,Drug uptake,[35],0.28 % ID/g
same,Drug uptake,[36],0.57 % ID/g
same,Drug uptake,[37],2.3 % ID/g
same,Stability,[38],23%
same,Drug uptake,[39],0.52 % ID/g
same,Drug uptake,[40],1.93 % ID/g
same,Drug uptake,[41],0.24 % ID/g
same,Drug uptake,[42],0.38 % ID/g
